Assay results taken from article PMC5901702 (Journal of biomolecular screening, 2012).

Tests used:
rat IDE [1] = target: T1, rat IDE (Rattus norvegicus, UniProt P35559); test: ATP effect on rat IDE activity and activators; format: biochemical; settings: Tris/BSA, 1 mM ATP
T1 sequence (P35559 1-1019): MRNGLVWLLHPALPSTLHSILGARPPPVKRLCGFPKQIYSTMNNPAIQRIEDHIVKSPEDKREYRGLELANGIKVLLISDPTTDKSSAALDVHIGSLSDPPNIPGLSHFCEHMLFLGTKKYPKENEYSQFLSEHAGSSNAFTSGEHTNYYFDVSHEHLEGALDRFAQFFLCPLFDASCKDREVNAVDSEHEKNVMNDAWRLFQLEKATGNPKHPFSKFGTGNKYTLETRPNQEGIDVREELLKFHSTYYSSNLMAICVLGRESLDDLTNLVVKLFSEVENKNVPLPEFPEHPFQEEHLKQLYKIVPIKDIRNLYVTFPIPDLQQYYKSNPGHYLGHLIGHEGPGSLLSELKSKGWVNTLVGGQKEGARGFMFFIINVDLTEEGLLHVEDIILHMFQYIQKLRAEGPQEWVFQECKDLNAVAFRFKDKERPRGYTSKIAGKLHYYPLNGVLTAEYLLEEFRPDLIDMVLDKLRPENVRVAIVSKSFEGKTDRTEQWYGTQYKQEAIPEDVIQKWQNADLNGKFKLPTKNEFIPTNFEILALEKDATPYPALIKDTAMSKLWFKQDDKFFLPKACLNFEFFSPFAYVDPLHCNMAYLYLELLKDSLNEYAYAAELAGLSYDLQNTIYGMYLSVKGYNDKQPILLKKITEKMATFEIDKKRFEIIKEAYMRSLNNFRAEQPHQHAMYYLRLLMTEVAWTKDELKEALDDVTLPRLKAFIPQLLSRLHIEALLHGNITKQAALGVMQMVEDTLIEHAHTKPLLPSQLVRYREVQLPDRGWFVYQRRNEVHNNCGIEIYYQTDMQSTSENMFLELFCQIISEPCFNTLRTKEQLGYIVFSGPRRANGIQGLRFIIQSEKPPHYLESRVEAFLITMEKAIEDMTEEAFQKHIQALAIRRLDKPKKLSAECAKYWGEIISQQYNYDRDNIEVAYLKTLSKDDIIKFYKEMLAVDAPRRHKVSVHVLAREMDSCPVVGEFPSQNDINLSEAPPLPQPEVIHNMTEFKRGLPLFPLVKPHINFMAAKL
How it was run: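 Rat IDE (87.7 nM) with 50 µM a-factor–based internally quenched fluorogenic substrate in 50 mM Tris pH 7.5 containing BSA and 1 mM ATP. Compounds were used at optimal levels taken from Tris/BSA dose-response curves. ATP titration (0–10 mM) was also run in 0.1 M KPi pH 7.6 or Tris/BSA. Activity is % of water- or DMSO-treated control, n = 4.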

rat IDE [2] = target: T1, rat IDE; test: Thermal melt; format: binding; settings: 100 µM compound; rat IDE 0.5 µM; 28 to 70 °C
How it was run: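 Thermal shift: recombinant rat IDE (0.5 µM) with 5× SYPRO Orange in 0.1 M KPi pH 7.6, plus DMSO or compound (100 µM). Samples were held 60 min in the dark at room temperature under mineral oil, then heated 28–70 °C in 1–3 °C steps. Fluorescence was read at 465/590 nm. Tm came from a four-parameter variable-slope sigmoidal fit.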

SMILES | % activity relative to ATP-only condition (rat IDE [1]; compound 500 µM) | shift in thermal melting profile (Tm) of IDE (rat IDE [2]) | activation over the ATP-only condition (rat IDE [1]; compound 125 µM)
Nc1nc(SCc2ccccc2Cl)cc(C(=O)O)n1 [Compound 5] | > 250% | – | –
O=S(=O)(O)c1cc(O)c2c(O)c(N=Nc3cccc4ccccc34)c(S(=O)(=O)O)cc2c1 [Compound 3] | – | substantial shift in the melting profile | approximately 25%
